The source made the active and inactive calls. The rule behind the calls is not given here.
Legend:
MDA-MB-468 [1] = assay: Antiproliferative activity against human MDA-MB-468 cells measured after 48 hrs under normoxic condition by MTT assay; type: functional, cell-based; details: MDA-MB-468, 48 h
Hs-578T = assay: Antitumor activity against human HS 578T cells assessed as cell growth inhibition at 10 uM incubated for 48 hrs by sulforhodamine B assay; type: functional; details: read-out: GI
Summary of the method: (§1)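 NCI Drug Evaluation Branch protocol: primary single-dose screen at 10 μM across a 57-line human cancer panel. Drug exposure is 48 h. Cell growth and viability are read by sulforhodamine B assay. Data are given as a mean graph of percent growth of treated cells and reported as percentage growth inhibition (GI%).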

MDA-MB-468 [2] = assay: Antiproliferative activity against human MDA-MB-468 cells measured after 48 hrs under CoCl2-induced hypoxic condition by MTT assay; type: functional, cell-based; details: MDA-MB-468, 48 h
MCF7 [3] = assay: Antiproliferative activity against human MCF7 cells measured after 48 hrs under CoCl2-induced hypoxic condition by MTT assay; type: functional, cell-based; details: MCF7, 48 h
MCF7 [4] = assay: Induction of apoptosis in human MCF7 cells assessed as necrotic cells by Annexin V-FITC/propidium iodide staining based flow cytometric analysis (reference value: 1.3 %); type: functional
MCF7 [5] = assay: Induction of apoptosis in human MCF7 cells assessed as fold increase in apoptotic cells by Annexin V-FITC/propidium iodide staining based flow cytometric analysis relative to control; type: functional
MCF7 [6] = assay: Induction of apoptosis in human MCF7 cells assessed as early apoptotic cells by Annexin V-FITC/propidium iodide staining based flow cytometric analysis (reference value: 0.47 %); type: functional
DU-145 = assay: Antitumor activity against human DU-145 cells assessed as cell growth inhibition at 10 uM incubated for 48 hrs by sulforhodamine B assay; type: functional; details: read-out: GI; summary of the method: as §1
Carbonic anhydrase 12 = Carbonic anhydrase 12 (Homo sapiens, UniProt O43570); assay: Inhibition of recombinant human carbonic anhydrase 12 preincubated with enzyme for 15 mins by phenol red dye based stopped flow CO2 hydrase assay
Carbonic anhydrase 12, sequence (O43570 whole entry): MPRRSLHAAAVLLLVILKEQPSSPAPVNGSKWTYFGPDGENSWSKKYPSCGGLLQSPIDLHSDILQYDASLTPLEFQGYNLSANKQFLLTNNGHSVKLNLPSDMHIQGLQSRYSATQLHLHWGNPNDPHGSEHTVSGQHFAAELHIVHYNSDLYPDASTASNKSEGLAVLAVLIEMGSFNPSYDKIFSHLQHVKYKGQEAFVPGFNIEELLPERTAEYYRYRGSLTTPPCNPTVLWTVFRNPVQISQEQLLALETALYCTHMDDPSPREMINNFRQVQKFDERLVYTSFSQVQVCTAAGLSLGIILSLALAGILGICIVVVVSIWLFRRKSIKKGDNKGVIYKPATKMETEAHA

MCF7 [7] = assay: Induction of cell cycle arrest in human MCF7 cells assessed as accumulation at G2/M phase at IC50 concentration incubated for 24 hrs by PI/RNase staining based flow cytometric analysis; type: functional
Summary of the method: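 Cells were washed in ice-cold PBS, fixed in ice-cold 70% ethanol, treated with 100 µg/mL RNase and stained with 40 µg/mL PI. DNA content was read by flow cytometry, with sub-G1 compared against control.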

MCF7 [8] = assay: Induction of apoptosis in human MCF7 cells assessed as late apoptotic cells by Annexin V-FITC/propidium iodide staining based flow cytometric analysis (reference value: 0.29 %); type: functional
MCF7 [9] = assay: Antiproliferative activity against human MCF7 cells measured after 48 hrs under normoxic condition by MTT assay; type: functional, cell-based; details: MCF7, 48 h
A549 = assay: Antitumor activity against human A549/ATCC cells assessed as cell growth inhibition at 10 uM incubated for 48 hrs by sulforhodamine B assay; type: functional; details: read-out: GI; summary of the method: as §1
HT-29 = assay: Antitumor activity against human HT-29 cells assessed as cell growth inhibition at 10 uM incubated for 48 hrs by sulforhodamine B assay; type: functional; details: read-out: GI; summary of the method: as §1
HL-60(TB) = assay: Antitumor activity against human HL-60(TB) cells assessed as cell growth inhibition at 10 uM incubated for 48 hrs by sulforhodamine B assay; type: functional; details: read-out: GI
Summary of the method: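 Single-dose NCI-60-type screen of 57 human cancer cell lines at 10 μM under the NCI Drug Evaluation Branch protocol. Drugs exposed for 48 h; growth and viability read by sulforhodamine B assay. Data given as mean-graph percent growth of treated cells, expressed as percent growth inhibition.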

M14 = assay: Antitumor activity against human M14 cells assessed as cell growth inhibition at 10 uM incubated for 48 hrs by sulforhodamine B assay; type: functional; details: read-out: GI; summary of the method: as §1
MDA-MB-435 = assay: Antitumor activity against human MDA-MB-435 cells assessed as cell growth inhibition at 10 uM incubated for 48 hrs by sulforhodamine B assay; type: functional; details: read-out: GI; summary of the method: as §1
TK-10 = assay: Antitumor activity against human TK-10 cells assessed as cell growth inhibition at 10 uM incubated for 48 hrs by sulforhodamine B assay; type: functional; details: read-out: GI
Summary of the method: (§2)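 NCI one-dose screen: 57-cell-line panel exposed at 10 μM for 48 h, Drug Evaluation Branch protocol. Growth and viability read by sulforhodamine B; data given as percent growth inhibition from the mean-graph of percent growth of treated cells.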

SK-OV-3 = assay: Antitumor activity against human SK-OV-3 cells assessed as cell growth inhibition at 10 uM incubated for 48 hrs by sulforhodamine B assay; type: functional; details: read-out: GI; summary of the method: as §1
NCI-H23 = assay: Antitumor activity against human NCI-H23 cells assessed as cell growth inhibition at 10 uM incubated for 48 hrs by sulforhodamine B assay; type: functional; details: read-out: GI; summary of the method: as §1
SK-MEL-28 = assay: Antitumor activity against human SK-MEL-28 cells assessed as cell growth inhibition at 10 uM incubated for 48 hrs by sulforhodamine B assay; type: functional; details: read-out: GI; summary of the method: as §1
ACHN = assay: Antitumor activity against human ACHN cells assessed as cell growth inhibition at 10 uM incubated for 48 hrs by sulforhodamine B assay; type: functional; details: read-out: GI; summary of the method: as §1
UACC-62 = assay: Antitumor activity against human UACC-62 cells assessed as cell growth inhibition at 10 uM incubated for 48 hrs by sulforhodamine B assay; type: functional; details: read-out: GI; summary of the method: as §2
SF-295 = assay: Antitumor activity against human SF295 cells assessed as cell growth inhibition at 10 uM incubated for 48 hrs by sulforhodamine B assay; type: functional; details: read-out: GI; summary of the method: as §1
A498 = assay: Antitumor activity against human A498 cells assessed as cell growth inhibition at 10 uM incubated for 48 hrs by sulforhodamine B assay; type: functional; details: read-out: GI; summary of the method: as §1
HCT-15 = assay: Antitumor activity against human HCT15 cells assessed as cell growth inhibition at 10 uM incubated for 48 hrs by sulforhodamine B assay; type: functional; details: read-out: GI; summary of the method: as §1
OVCAR-4 = assay: Antitumor activity against human OVCAR-4 cells assessed as cell growth inhibition at 10 uM incubated for 48 hrs by sulforhodamine B assay; type: functional; details: read-out: GI; summary of the method: as §1
EKVX = assay: Antitumor activity against human EKVX cells assessed as cell growth inhibition at 10 uM incubated for 48 hrs by sulforhodamine B assay; type: functional; details: read-out: GI; summary of the method: as §1
UACC-257 = assay: Antitumor activity against human UACC-257 cells assessed as cell growth inhibition at 10 uM incubated for 48 hrs by sulforhodamine B assay; type: functional; details: read-out: GI; summary of the method: as §2
Malme-3M = assay: Antitumor activity against human MALME-3M cells assessed as cell growth inhibition at 10 uM incubated for 48 hrs by sulforhodamine B assay; type: functional; details: read-out: GI; summary of the method: as §1
SW-620 = assay: Antitumor activity against human SW620 cells assessed as cell growth inhibition at 10 uM incubated for 48 hrs by sulforhodamine B assay; type: functional; details: read-out: GI; summary of the method: as §2
SNB-19 = assay: Antitumor activity against human SNB-19 cells assessed as cell growth inhibition at 10 uM incubated for 48 hrs by sulforhodamine B assay; type: functional; details: read-out: GI; summary of the method: as §1
COLO 205 = assay: Antitumor activity against human COLO205 cells assessed as cell growth inhibition at 10 uM incubated for 48 hrs by sulforhodamine B assay; type: functional; details: read-out: GI; summary of the method: as §1
SR = assay: Antitumor activity against human SR cells assessed as cell growth inhibition at 10 uM incubated for 48 hrs by sulforhodamine B assay; type: functional; details: read-out: GI; summary of the method: as §2
786-0 = assay: Antitumor activity against human 786-0 cells assessed as cell growth inhibition at 10 uM incubated for 48 hrs by sulforhodamine B assay; type: functional; details: read-out: GI; summary of the method: as §1
HCC 2998 = assay: Antitumor activity against human HCC2998 cells assessed as cell growth inhibition at 10 uM incubated for 48 hrs by sulforhodamine B assay; type: functional; details: read-out: GI; summary of the method: as §1
OVCAR-5 = assay: Antitumor activity against human OVCAR-5 cells assessed as cell growth inhibition at 10 uM incubated for 48 hrs by sulforhodamine B assay; type: functional; details: read-out: GI; summary of the method: as §1

N#Cc1c(-c2ccc(Cl)cc2)nc2c(/N=N/c3ccc(S(N)(=O)=O)cc3)c(N)nn2c1N was tested, and the IC50 (MDA-MB-468 [1]) was 11.4 µM, the inhibition of growth at 10 µM (Hs-578T) was 30% and the IC50 (MDA-MB-468 [2]) was 19.6 µM. For the same compound, the IC50 (MCF7 [3]) was 10.3 µM, the Activity (MCF7 [4]) was 2.17% and the “fold change (FC)” value (MCF7 [5]) was 18. The Activity (MCF7 [6]) was 5.88%, the inhibition of growth at 10 µM (DU-145) was 40% and the Ki (Carbonic anhydrase 12) was 0.0142 µM. For the same compound, the Activity (MCF7 [7]) was “Active”, the Activity (MCF7 [8]) was 8.2% and the IC50 (MCF7 [9]) was 2.07 µM.

Cc1ccc(-c2cn3nc(N)c(/N=N/c4ccc(S(N)(=O)=O)cc4)c3[nH]2)cc1 gave an inhibition of growth at 10 µM (A549) of 62%, an inhibition of growth at 10 µM (HT-29) of 37% and an inhibition of growth at 10 µM (Hs-578T) of 64%. The inhibition of growth at 10 µM (HL-60(TB)) was 47%, the inhibition of growth at 10 µM (M14) was 60% and the inhibition of growth at 10 µM (MDA-MB-435) was 52%. The inhibition of growth at 10 µM (TK-10) was 53%, the inhibition of growth at 10 µM (SK-OV-3) was 77% and the inhibition of growth at 10 µM (NCI-H23) was 34%. The inhibition of growth at 10 µM (SK-MEL-28) was 38%, the inhibition of growth at 10 µM (ACHN) was 79% and the inhibition of growth at 10 µM (UACC-62) was 44%. The inhibition of growth at 10 µM (SF-295) was 29%, the inhibition of growth at 10 µM (A498) was 87% and the inhibition of growth at 10 µM (HCT-15) was 65%. The inhibition of growth at 10 µM (DU-145) was 52%, the inhibition of growth at 10 µM (OVCAR-4) was 46% and the inhibition of growth at 10 µM (EKVX) was 28%. It also gave an inhibition of growth at 10 µM (UACC-257) of 20%, an inhibition of growth at 10 µM (Malme-3M) of 63% and an inhibition of growth at 10 µM (SW-620) of 60%. It also gave an inhibition of growth at 10 µM (SNB-19) of 24%, an inhibition of growth at 10 µM (COLO 205) of 24% and a Ki (Carbonic anhydrase 12) of 0.0277 µM. For the same compound, the inhibition of growth at 10 µM (SR) was 63%, the inhibition of growth at 10 µM (786-0) was 60% and the inhibition of growth at 10 µM (HCC 2998) was 40%. The inhibition of growth at 10 µM (OVCAR-5) was 23%.

From ChEMBL document CHEMBL4680175, “Sulfonamide-based ring-fused analogues for CAN508 as novel carbonic anhydrase inhibitors endowed with antitumor activity: Design, synthesis, and in vitro biological evaluation” (Eur J Med Chem, 2020)
